Reference: article PMC7571425 (Antiviral Research, 2020)
Where two headings read alike, the source gives them in different places.

Legend:
[1] = Cytotoxicity in mock-infected Vero E6 cells; format: cell-based; conditions: African green monkey
SARS-CoV-2 [2] = assay: Image-based; format: cell-based, SARS-CoV-2 (hCoV/Korea/KCDC-03/2020); conditions: Severe acute respiratory syndrome coronavirus 2, 48 h, MOI 2.5, 48 h post-infection
Cell viability assay [3] = format: cell-based; conditions: human
In short: (§1)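 Cardiomyocytes were differentiated from H9 hESCs or CMC-hiPSC-011 hiPSCs (CHIR99021, then Wnt inhibitor C59; lactate selection days 10–15). They were exposed to graded drug concentrations (DMSO stocks) for 24 h or 48 h. Viability was read by MTS, absorbance 490 nm. CC50 came from four-parameter nonlinear regression. Mean ± SD of at least two independent experiments in triplicate.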

SARS-CoV-2 [4] = format: cell-based; conditions: for reduction in SARS-CoV-2 titers: 33 μM
hPSC-CMs = assay: Electrophysiological characterization of hPSC-CMs; format: cell-based, human; conditions: for repolarization: dofetilide 10 nM, E4031 30 nM
SARS-CoV-2 [5] = assay: CPE-based antiviral assay in Vero E6 cells; format: cell-based, SARS-CoV-2 (hCoV/Korea/KCDC-03/2020)
Cell viability assay [6] = format: cell-based; conditions: human; remark: listed apart in the source
In short: as §1

SARS-CoV-2 [7] = assay: RT-qPCR of intracellular SARS-CoV-2 RNA in hPSC-CMs; format: cell-based; conditions: 0.3 μM and 1 μM
hERG currents = hERG currents (Homo sapiens, UniProt Q12809); assay: cell-based
Sequence of hERG currents (Q12809 whole entry): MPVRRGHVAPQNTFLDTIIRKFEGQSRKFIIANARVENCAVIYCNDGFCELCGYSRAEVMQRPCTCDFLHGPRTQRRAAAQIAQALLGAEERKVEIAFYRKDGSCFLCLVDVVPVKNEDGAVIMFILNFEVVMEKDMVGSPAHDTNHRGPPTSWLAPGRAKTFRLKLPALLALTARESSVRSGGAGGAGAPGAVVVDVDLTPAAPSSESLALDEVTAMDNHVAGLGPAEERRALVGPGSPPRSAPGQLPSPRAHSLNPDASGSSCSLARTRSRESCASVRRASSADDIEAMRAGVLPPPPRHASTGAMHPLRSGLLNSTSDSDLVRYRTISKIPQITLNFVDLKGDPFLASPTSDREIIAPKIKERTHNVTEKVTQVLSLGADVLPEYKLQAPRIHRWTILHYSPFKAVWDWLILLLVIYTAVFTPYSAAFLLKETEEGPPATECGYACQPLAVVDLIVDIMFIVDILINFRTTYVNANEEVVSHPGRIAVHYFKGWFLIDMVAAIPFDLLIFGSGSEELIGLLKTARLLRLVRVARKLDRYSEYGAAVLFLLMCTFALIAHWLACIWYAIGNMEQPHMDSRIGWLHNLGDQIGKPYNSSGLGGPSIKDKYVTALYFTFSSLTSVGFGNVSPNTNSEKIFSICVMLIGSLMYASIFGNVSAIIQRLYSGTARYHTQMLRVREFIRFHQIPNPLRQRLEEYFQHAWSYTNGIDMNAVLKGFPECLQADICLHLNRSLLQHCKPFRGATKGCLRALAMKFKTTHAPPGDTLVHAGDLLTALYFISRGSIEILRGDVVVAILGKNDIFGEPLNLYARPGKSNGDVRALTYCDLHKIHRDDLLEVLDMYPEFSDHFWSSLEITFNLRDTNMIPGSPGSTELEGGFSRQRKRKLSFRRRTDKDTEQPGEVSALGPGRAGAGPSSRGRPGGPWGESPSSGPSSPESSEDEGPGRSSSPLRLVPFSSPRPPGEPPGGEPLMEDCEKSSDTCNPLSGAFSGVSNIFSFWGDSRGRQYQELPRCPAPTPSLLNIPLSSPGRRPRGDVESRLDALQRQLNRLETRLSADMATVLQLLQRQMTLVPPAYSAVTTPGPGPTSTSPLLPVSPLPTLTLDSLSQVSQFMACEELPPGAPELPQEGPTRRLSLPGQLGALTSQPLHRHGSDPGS

[8] = hESC-CMs (human embryonic stem cell-derived cardiomyocytes)

SMILES: CCN(CC)CCCC(C)Nc1ccnc2cc(Cl)ccc12 (centres unmarked) [Chloroquine]
- CC50 at 72 h [1]: > 100 µM
- EC50 (SARS-CoV-2 [2]; hESC-CMs): 27.9 µM
- EC90 (SARS-CoV-2 [2]; hESC-CMs): > 84.9 µM
- EC50 (SARS-CoV-2 [2]; hiPSC-CMs): 12.1 µM
- EC90 (SARS-CoV-2 [2]; hiPSC-CMs): 24.1 µM
- CC50 at 48 h (Cell viability assay [3]; [8]): 84.9 µM
- infectious viral particle production (SARS-CoV-2 [4]; hESC-CMs and hiPSC-CMs, highest tested concentration): complete suppression
- reduction in SARS-CoV-2 titers (SARS-CoV-2 [4]; hESC-CMs): 2.3 log10 PFU/ml
- effect on viral titers (SARS-CoV-2 [4]; hPSC-CMs, 11 μM): did not affect
- reduction in SARS-CoV-2 titers (SARS-CoV-2 [4]; hiPSC-CMs): 0.3 log10 PFU/ml
- Na+ peak amplitude and T-wave (hiPSC-CMs; 30 min exposure): pronounced reduction of Na^+ peak amplitude and T-wave flattening
- field potential duration (FPD) (hiPSC-CMs; 30 min exposure): increased the field potential duration (FPD) of hiPSC-CMs in a dose-dependent manner

SMILES: Cc1cccc(CCN2CCC(C(=O)c3ccc(NS(C)(=O)=O)cc3)CC2)n1 [E4031]
- repolarization (hPSC-CMs): significantly delayed

SMILES: NC(=O)c1nc(F)c[nH]c1=O [Favipiravir (T-705), favipiravir]
- in vitro antiviral activity against SARS-CoV-2 (SARS-CoV-2 [5]): no apparent in vitro antiviral activity

SMILES: CCN(CCO)CCCC(C)Nc1ccnc2cc(Cl)ccc12 (centres unmarked) [Hydroxychloroquine, hydroxychloroquine]
- CC50 at 72 h [1]: 76.1 µM

SMILES: CCC(CC)COC(=O)[C@H](C)N[P@](=O)(OC[C@H]1O[C@@](C#N)(c2ccc3c(N)ncnn23)[C@H](O)[C@@H]1O)Oc1ccccc1 [Remdesivir]
- selectivity index (SI) (SARS-CoV-2 [5]; CC50/EC50): > 50
- CC50 at 72 h [1]: > 100 µM
- EC50 (SARS-CoV-2 [2]; hESC-CMs): 0.6 µM
- EC90 (SARS-CoV-2 [2]; hESC-CMs): 1.3 µM
- EC50 (SARS-CoV-2 [2]; hiPSC-CMs): 0.2 µM
- EC90 (SARS-CoV-2 [2]; hiPSC-CMs): 0.33 µM
- CC50 at 24 h (Cell viability assay [3]; [8]): 17.7 µM
- CC50 at 48 h (Cell viability assay [3]; [8]): 10.2 µM
- CC50 (Cell viability assay [3]; hPSC-CMs (hESC-CMs and hiPSC-CMs)): 10.2 to 39.4 µM
- CC50 at 24 h (Cell viability assay [6]): 39.4 µM
- CC50 at 48 h (Cell viability assay [6]): 15.6 µM
- viral particle production (SARS-CoV-2 [4]; hESC-CMs and hiPSC-CMs, 0.3 μM and 1 μM remdesivir): Complete suppression
- reduction of viral titer (SARS-CoV-2 [4]; hPSC-CMs, 0.1 μM): minimal reduction
- intracellular viral mRNA synthesis (SARS-CoV-2 [7]): complete inhibition
- concentration that reduced Na+ peak amplitudes and spontaneous beating rates, followed by complete cessation of spontaneous beating (hiPSC-CMs; 30 min exposure): ≥ 30 µM
- field potential duration (FPD) (hiPSC-CMs; 30 min exposure): dose-dependent prolongations of FPD
- Early afterdepolarizations (EADs) and delayed afterdepolarizations (DADs) (hiPSC-CMs; data not shown): not detected
- IC50 (hERG currents): > 100 µM

SMILES: CN(CCOc1ccc(NS(C)(=O)=O)cc1)CCc1ccc(NS(C)(=O)=O)cc1 [dofetilide]
- repolarization (hPSC-CMs): significantly delayed

SMILES: CC(C)NCC(O)c1ccc(O)c(O)c1 (centres unmarked) [isoprenaline]
- rate of AP (hPSC-CMs; 100 nM): substantially increased
